Assay [1] concerns the target T1, 5-hydroxytryptamine receptor 1A (Rattus norvegicus, UniProt P19327).
T1 sequence (P19327 whole entry): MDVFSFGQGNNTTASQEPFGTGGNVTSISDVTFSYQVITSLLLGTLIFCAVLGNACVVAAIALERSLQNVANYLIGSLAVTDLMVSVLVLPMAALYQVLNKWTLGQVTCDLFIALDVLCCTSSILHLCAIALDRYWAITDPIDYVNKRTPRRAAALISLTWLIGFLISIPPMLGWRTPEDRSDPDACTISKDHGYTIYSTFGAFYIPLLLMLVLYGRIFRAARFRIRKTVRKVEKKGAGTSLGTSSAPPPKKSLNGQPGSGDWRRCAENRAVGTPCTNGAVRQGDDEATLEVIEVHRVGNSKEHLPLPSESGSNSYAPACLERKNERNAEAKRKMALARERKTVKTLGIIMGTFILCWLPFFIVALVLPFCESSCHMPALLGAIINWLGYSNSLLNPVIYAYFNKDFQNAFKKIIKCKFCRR
Put plainly: Binding affinity towards 5-hydroxytryptamine 1A receptor in the rat brain (hippocampus) using [3H]8-OH-DPAT. Format: tissue-based. An outline of the steps: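 Rat hippocampal membranes; competition binding against [3H]-8-OH-DPAT (190 Ci/mmol) using 10-14 drug concentrations, each run in triplicate. Ki derived from at least three independent competition experiments. Remaining conditions follow a previously published procedure.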

Assay [2] has as its system Rattus norvegicus. Put plainly: Compound was tested for the induction of lower lip retraction in rats at a dose of 1.25 mg/kg. Format: functional. The method, boiled down:
(§1)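 Male Wistar rats (220-260 g), compound ip as fresh aqueous solution, 6-8 animals/dose, each used once. Rats caged individually; lower lip retraction scored at 15, 30 and 45 min post-injection: 0 incisors not visible, 0.5 partly, 1 completely visible. Mean ± SEM score; Dunnett's test vs vehicle.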

The subject of assay [3] is Rattus norvegicus. Put plainly: Compound was tested for the induction of lower lip retraction in rats at a dose of 5 mg/kg. It is filed as functional. An outline of the steps:
as §1

The subject of assay [4] is Rattus norvegicus. Put plainly: Compound was tested for the induction of behavioral syndrome (forepaw treading) in rats at a dose of 5 mg/kg. Format: functional. An outline of the steps: (§2)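 Male Wistar rats (220-260 g), reserpine 1 mg/kg sc 18 h before test; compound as fresh aqueous solution ip, rats placed in cages 5 min beforehand. 45-s observation sessions began 3 min after injection, repeated every 3 min over five periods; forepaw treading and flat body posture scored 0 (absent) to 3 (intense). 6-8 rats/dose; mean ± SEM, Dunnett's test.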

The subject of assay [5] is Rattus norvegicus. Put plainly: Effect on the 8-OH-DPAT-Induced Behavior(flat body posture) in Reserpine Pretreated Rats at a dose of 10 mg/kg. Format: functional. The method, boiled down: (§3)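 Reserpinized male Wistar rats (reserpine 1 mg/kg sc, 18 h prior); compound ip 15 min before 8-OH-DPAT 5 mg/kg ip, fresh aqueous solutions. Observations began 3 min after 8-OH-DPAT, repeated every 3 min for 15 min; flat body posture ranked 0-3. 6-8 rats/dose; mean ± SEM, Dunnett's test vs vehicle + 8-OH-DPAT.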

Assay [6] concerns Rattus norvegicus. Put plainly: Compound was tested for the induction of behavioral syndrome(flat body posture) in rats at a dose of 10 mg/kg. Format: functional. An outline of the steps:
as §2

The subject of assay [7] is Rattus norvegicus. Put plainly: Compound was tested for the induction of behavioral syndrome (forepaw treading) in rats at a dose of 10 mg/kg. Format: functional. The method, boiled down:
as §2

Assay [8] relates to Rattus norvegicus. Put plainly: Compound was tested for the induction of behavioral syndrome(flat body posture) in rats at a dose of 5 mg/kg. Format: functional. The method, boiled down:
as §2

For assay [9], the system named is Rattus norvegicus. Put plainly: Effect on the 8-OH-DPAT-Induced Behavior(flat body posture) in Reserpine Pretreated Rats at a dose of 5 mg/kg. Format: functional. The method, boiled down:
as §3

Assay [10] concerns Rattus norvegicus. Put plainly: Compound was tested for the induction of lower lip retraction in rats at a dose of 2.5 mg/kg. It is filed as functional. An outline of the steps:
as §1

Molecules are shown by their SMILES. Values joined by “and” are separate entries in the source; they are usually repeats but may differ in a detail not shown here. Identical values can stand only once. Some results are limits rather than exact numbers.

Molecule `O=C1c2ccccc2C(=O)N1CCN1CCc2ccccc2C1` displayed a Ki in assay [1] of 41.3 µM. This counts as double-digit micromolar.
Take `O=C1CC2(CCCC2)CC(=O)N1CCCCN1CCc2ccccc2C1`: the LLR score came to 1.2 in [2], 2.5 in [3] and 1.9 in [10]. The Behavioral score in assay [4] was 2; in assay [5] it was 13.7 and 7.8; in assay [6], 11; in assay [7] it was 2.7; in [8], 7.8; in assay [9] it was 14.5 and 8.9. In assay [1], this molecule gave an inhibitory constant (Ki) of 0.005 µM.
Consider `O=C1CC2(CCCC2)CC(=O)N1CCN1CCc2ccccc2C1`, for which, in assay [1], the affinity corresponds to a Ki of 1.33 µM.
On to `O=C1c2ccccc2C(=O)N1CCCCN1CCc2ccccc2C1`, for which the Ki in assay [1] came to 0.14 µM.
`c1ccc2c(c1)CCNC2` [1,2,3,4-TETRAHYDROISOQUINOLINE]: the Ki in [1] was above 50 µM.
As to `O=C1CC2(CCCC2)CC(=O)N1CCCCN1CCN(c2ncccn2)CC1` [BUSPIRONE], the values for the LLR score in assay [2], in assay [3] and in assay [10] were 1.6, 2.4 and 2.3, respectively. Besides, the Behavioral score in assay [4] is 0.2; in [5] it was 9.5 and 3.7; in [6], 6.4; in [7], 0.6; in assay [8], 6.8; in assay [9] it was 14.3 and 5.

In general, Ki refers to a measure of affinity in units of concentration, obtained from inhibition or displacement.

The record behind these values is ChEMBL document CHEMBL1129514 (J Med Chem, 1996).
